Laboratory results from publication PMC11071470 (bioRxiv, 2024).

Key:
A3Bctd = A3Bctd (Homo sapiens, UniProt Q9UH17); assay: Intact protein mass spectrometry; format: binding
Method in brief: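 Covalent test compound incubated with A3Bctd for 1 h and 3 h at varying molar equivalents of compound over protein, then analysed by intact protein mass spectrometry. Degree of covalent adduction was quantified from the intensity of the adduct mass species.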

UDG = molecular target: T1, UDG (Escherichia coli, UniProt P12295); settings: cited from earlier work
T1 sequence (P12295 1-229): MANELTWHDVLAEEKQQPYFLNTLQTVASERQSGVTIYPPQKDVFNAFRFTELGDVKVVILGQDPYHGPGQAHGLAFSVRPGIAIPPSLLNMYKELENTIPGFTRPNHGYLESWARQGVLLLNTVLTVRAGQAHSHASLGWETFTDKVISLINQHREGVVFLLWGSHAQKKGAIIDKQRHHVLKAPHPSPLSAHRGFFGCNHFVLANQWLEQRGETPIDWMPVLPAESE

Chain of A3Bctd (Q9UH17 193-382): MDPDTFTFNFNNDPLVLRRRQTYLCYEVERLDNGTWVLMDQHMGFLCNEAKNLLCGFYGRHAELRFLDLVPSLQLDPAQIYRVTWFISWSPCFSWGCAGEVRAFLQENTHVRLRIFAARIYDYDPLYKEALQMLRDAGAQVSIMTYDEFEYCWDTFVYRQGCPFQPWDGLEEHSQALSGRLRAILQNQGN

Compound | multiple adduction events (in words) (A3Bctd) | inhibition of UDG (in words) (UDG)
CCC1(O)CCCN(C(=O)c2ccc(-c3ccc(F)c(NC(=O)CCl)c3)cc2)C1 (centres unmarked) [Compound 24] | Multiple adduction events are detected | 
O=C(O)C1=CC(=C(c2ccc(O)c(C(=O)O)c2)c2ccc(O)c(C(=O)O)c2)C=CC1=O [MN1, aurintricarboxylic acid] |  | inhibits UDG
